Rows were chosen to be rich in hits. Some 2.1% of all compounds tested hit in one or more screens of this group.
Cneo AK release: causes C. neoformans cell lysis. 360,000 compounds, 0.2% hits. lysis activity, % at 15 µM. adenylate kinase release luminescence, 4 h; normalised: neutral wells 0, clomiphene wells 100;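 active = mean lysis activity across replicates of at least 80%, whatever share of replicates individually reach that level; inactive = mean lysis activity below 80%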
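Test system: log-phase Cryptococcus neoformans yeast cells. Input: 5 × 10^6 yeast cells/mL. Medium: fresh YPD growth medium. Doses: single dose. Incubation: static 4 h at 37 °C with compound, 1 h detection. Measured by: luminescent adenylate kinase detection reagent. Read-out: signal increase indicating cell lysis. Benchmarks: Clomiphene.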
DENV2 CPE rescue: DENV2-induced cell death inhibition | DENV2-infected cells, cytopathic effect rescue, plate reader | CPE inhibition, % at 9.99 µM | 350,000 compounds, 1.7% hits; in the data active = CPE inhibition above about 20%, passing the limit was not always enough; inconclusive = no clear call, values can overlap the other calls; tested in BHK-21 cells
C2C12 statin: protects C2C12 myotubes from simvastatin toxicity; ATP luminescence, 48 h; scaled: DMSO 0, geranylgeraniol control 100; rescue of ATP level, % at 7.49 µM; 330,000 compounds, 0.78% hits; AID 602340;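 active = mean ATP rescue above about 67%, or every replicate alone reaching that limit, limit read from the data, passing the limit was not always enough; inconclusive = no clear call, values can overlap the other calls; inactive = mean under the limit and some replicate under it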;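 note: myotubes were challenged with 10 µM simvastatin during compound exposure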
XiGFP reactiv: reactivates the inactive X chromosome in mouse fibroblasts; XiGFP mouse fibroblasts, % GFP-positive cells imaging, 3 d; cells co-treated with 5-aza-dC sensitizer; scaled so ellipticine positive control = 100%; activation, % at 7.58 µM; 360,000 compounds, 0.055% hits; AID 743238;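 active = mean normalized replicate activation at least 10% and every replicate at or above 10%; inconclusive = only one of the two criteria met; inactive = mean below 10% and not all replicates reach 10%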
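Material: SV40-immortalized XiGFP fibroblast cells, line 68-5-11 | Buffer or medium: DMEM containing 5-aza-dC | Dosing: One concentration, pinned | Times: 3 d treatment, 15 min room-temperature fixation | Controls: Ellipticine 6 µM positive control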
Of the large screens only hits and unclear results are named; the others gave an inactive call; ! = a repeat was not active.

C[C@@H]1CN([C@@H](C)CO)C(=O)c2cccc(NC(=O)C3CC3)c2O[C@@H]1CN(C)S(=O)(=O)c1ccc(Cl)cc1	none
C[C@@H]1CCCCO[C@@H](CN(C)Cc2ccncc2)[C@@H](C)CN([C@H](C)CO)C(=O)c2cc(NS(C)(=O)=O)ccc2O1	none (no result: Cneo AK release, DENV2 CPE rescue)
C[C@H](CO)N1C[C@H](C)[C@@H](CN(C)CC2CC2)OCCCC[C@H](C)Oc2ccc(NS(=O)(=O)c3ccc(F)cc3)cc2C1=O	none (no result: C2C12 statin)
Cc1ccc(S(=O)(=O)N(C)C[C@@H]2Oc3ccc(NC(=O)Nc4cccc5ccccc45)cc3C(=O)N([C@@H](C)CO)C[C@H]2C)cc1	none (no result: Cneo AK release, DENV2 CPE rescue)
C[C@H]1CN([C@@H](C)CO)C(=O)c2ccccc2-c2ccccc2CO[C@H]1CN(C)C(=O)Nc1ccccc1C(F)(F)F	none (no result: C2C12 statin)
Cc1nn(CC(=O)NCCc2ccccc2)c(=O)c2ccccc12	C2C12 statin 137 (no result: DENV2 CPE rescue, XiGFP reactiv)
O=C(c1ccc2c(c1)OCO2)N1CC(=O)N2[C@H](C1)[C@H](c1ccc(C#Cc3ccccc3)cc1)[C@@H]2CO	DENV2 CPE rescue 50 (no result: Cneo AK release, C2C12 statin)
CO[C@H]1CN(C)C(=O)c2cc(NS(=O)(=O)c3ccc(-c4ccccc4)cc3)ccc2OC[C@H](C)NC[C@H]1C	none
C[C@@H]1CCCCO[C@@H](CN(C)C(=O)C2CCCCC2)[C@H](C)CN([C@@H](C)CO)C(=O)c2cc(NC(=O)c3ccncc3)ccc2O1	C2C12 statin 95
C[C@@H]1CN([C@H](C)CO)C(=O)Cc2cc(NS(=O)(=O)c3ccc(F)cc3)ccc2O[C@H]1CN(C)Cc1ccc(Cl)c(Cl)c1	C2C12 statin 83 (no result: Cneo AK release, DENV2 CPE rescue)
C[C@H](CO)N1C[C@H](C)[C@H](CN(C)Cc2cccnc2)Oc2cc(C#CC3CC3)ccc2S1(=O)=O	none
Cc1ccc(S(=O)(=O)N(C)C[C@@H]2OCCCC[C@H](C)Oc3ccc(NC(=O)NC4CCCCC4)cc3C(=O)N([C@H](C)CO)C[C@@H]2C)cc1	none (no result: C2C12 statin)
Cc1ccc(C)c(N2CCN(C(=O)CCc3nc(-c4ccccc4)no3)CC2)c1	DENV2 CPE rescue 20.3
Cc1ccccc1-c1cc(C(=O)NCc2cccc(Br)c2)nn1CC1CC(c2cccc([N+](=O)[O-])c2)=NO1 (stereo not given)	DENV2 CPE rescue 34
Cn1c(C(=O)N2CCCC(C(=O)N3CCN(C(=O)c4ccco4)CC3)C2)cc2sccc21 (stereo not given)	none
C[C@H](CO)N1C[C@H](C)[C@@H](CN(C)Cc2ccc(-c3ccccc3)cc2)Oc2ccc(NC(=O)Cc3cn(C)c4ccccc34)cc2CC1=O	C2C12 statin 102 (no result: Cneo AK release)
CCCNC(=O)N1CC2(CN(CC3CCOCC3)C2)c2c(n(C)c3cc(OC)ccc23)[C@H]1CO	DENV2 CPE rescue inconclusive (no result: Cneo AK release, C2C12 statin)
Cc1noc(C)c1NC(=O)N(C)C[C@@H]1Oc2c(NC(=O)NC(C)C)cccc2C(=O)N([C@H](C)CO)C[C@@H]1C	none (no result: C2C12 statin)
O=c1cc(-c2ccccc2)nc(Sc2ccc([N+](=O)[O-])cc2[N+](=O)[O-])[nH]1	none
C[C@@H]1CN([C@@H](C)CO)C(=O)CCCn2cc(nn2)CO[C@H]1CN(C)S(=O)(=O)c1ccc(Cl)cc1	DENV2 CPE rescue 21!
C[C@@H](NC(=O)C[C@@H]1C=C[C@H](NC(=O)C2CC2)[C@@H](CO)O1)c1ccccc1	none
Cc1cc(C)c(S(=O)(=O)N2CCN=C2c2ccccc2)cc1C	C2C12 statin 98.8 (no result: DENV2 CPE rescue, XiGFP reactiv)
C[C@@H]1CN([C@H](C)CO)C(=O)Cc2cc(NC(=O)Cc3ccccc3)ccc2O[C@@H]1CN(C)C(=O)Nc1ccc2c(c1)OCO2	DENV2 CPE rescue 27.8
COc1ccc(-c2cnc3c(c2)C(=O)N([C@H](C)CO)C[C@H](C)[C@H](CN(C)S(=O)(=O)c2ccc(F)cc2)O3)cc1	C2C12 statin 102
CCC(=O)N1C[C@@H]2[C@H](c3ccccc31)[C@H](CO)N2Cc1ccccc1OC	DENV2 CPE rescue 35.1
Cc1cc(=O)[nH]c(SCC(=O)NC2CCCCCC2)n1	C2C12 statin 72.1
CC=Cc1ccc2n(c1=O)C[C@@H]1[C@@H](CO)[C@H](C(=O)Nc3ccc(-c4ccccc4)cc3)N(C)[C@H]21 (mixture of isomers)	none
CN(C)C(=O)c1ccc(-c2cccc(-c3nc(C(=O)N(C)C)cc4c3[C@@H](CCO)N([S@](=O)C(C)(C)C)C4)c2)cc1	none
C[C@@H]1CN([C@@H](C)CO)C(=O)c2cc(NC(=O)Nc3ccc(F)cc3)ccc2O[C@@H](C)CCCCO[C@H]1CN(C)Cc1ccccc1	DENV2 CPE rescue 40.4 (no result: C2C12 statin)
CC(=O)N1C[C@H]2CON(C)[C@H]2C[C@H]1c1cccc(-c2ccc(C#N)cc2)c1	DENV2 CPE rescue 21
CC(Sc1ccccc1)C(=O)NCC(c1ccco1)N1CCCCC1 (stereo not given)	DENV2 CPE rescue 107
